According to ChEMBL document CHEMBL4017544 (J Med Chem, 2017):
Active and inactive are the calls of the source. The calls are words filed in the database; no cut-off is given here.

Key:
[1] = target: Kelch-like ECH-associated protein 1 (Homo sapiens) (UniProt Q14145); experiment: Inhibition of Keap1/Nrf2 (unknown origin) interaction transfected in HEK293 cells assessed as increase in nuclear to cytosolic Nfr2 ratio at 200 to 1000 nM after 48 hrs by Western blot analysis; format: cell-based
Procedure, shortened: (§1)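 HEK293 cells grown in high-glucose DMEM with 10% FBS were treated in triplicate at 200 or 1000 nM for 48 h. Nuclear and cytosolic Nrf2, HO-1 and cytoplasmic NQO1 were measured by western blot with specific antibodies, with TBP and β-actin among the probed proteins. The nuclear/cytosolic Nrf2 ratio was derived from these blots. Three independent experiments, mean ± SD.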

[2] = Drug level in Wistar rat liver homogenates treated with 1-Hydroxyl-2-cyano-3-(4-(methyl-L-glutaminate-N5-yl)-benzyloxy)-12-oxo-oleana-2(3),9(11)-dien-28-oic Acid Methyl Ester assessed as GGT-mediated metabolite formation at 100 uM after 8 hrs by HPLC analysis; format: ADME, tissue-based; conditions: tissue homogenate
Procedure, shortened: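 Plasma, and kidney and liver homogenates in PBS, from three Wistar rats; substrate added at 100 μM at 37 °C; metabolite measured by HPLC every 60 min for 8 h; mean ± SD of three experiments.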

Mus musculus [3] = experiment: Anti-diabetic nephropathic activity in db/db mouse assessed as reduction in 24 hr urine volume at 0.65 mg/kg, ip administered trice per week for 12 consecutive weeks measured at 11 weeks post dose; format: functional, organism-based
Procedure, shortened: (§2)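 Male db/db mice, 8 weeks old, randomized; ip vehicle (5% Tween-80 in 0.9% saline) or drug three times weekly for 12 weeks, n = 6 per group. After 11 weeks, 24 h urine collected for volume, albumin and creatinine, with UACR calculated; blood then sampled for plasma BUN and uric acid. Mean ± SD, one-way ANOVA with Tukey test.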

Mus musculus [4] = experiment: Renoprotective activity in db/db mouse assessed as reduction in glomerular basement thickening at 0.65 mg/kg, ip administered trice per week for 12 consecutive weeks measured at 11 weeks post dose by TEM microscopic analysis; format: functional, organism-based
Procedure, shortened: (§3)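 Male db/db mice (8 weeks old) were dosed i.p. three times weekly for 12 weeks in 5% Tween-80/0.9% saline, n = 6. Kidney tissue was fixed in 3% glutaraldehyde, cut into 80 nm ultrathin sections and examined by TEM. GBM thickness was measured at 30 random locations from three sections per kidney and averaged per mouse.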

[5] = target: Kelch-like ECH-associated protein 1 (Homo sapiens) (UniProt Q14145); experiment: Inhibition of Keap1/Nrf2 (unknown origin) interaction transfected in HEK293 cells assessed as increase in cytosolic HO-1 levels at 200 to 1000 nM after 48 hrs by Western blot analysis; format: cell-based; procedure, shortened: as §1
[6] = Drug level in Krebs buffer treated with 1-Hydroxyl-2-cyano-3-(4-(methyl-L-glutaminate-N5-yl)-benzyloxy)-12-oxo-oleana-2(3),9(11)-dien-28-oic Acid Methyl Ester assessed as bovine kidney GGT-mediated metabolite formation at 100 uM at pH 7.4 after 8 hrs by HPLC analysis; format: ADME, Bos taurus; conditions: cattle, pH 7.4, 8 h
Procedure, shortened: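 Substrate at 100 μM in Krebs buffer, pH 7.4, 37 °C, with GGT (1 U/mL) and Gly-Gly acceptor (5 mM) for 8 h, in triplicate; acetonitrile (2 volumes) added, enzyme removed by centrifugation, products by HPLC.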

Mus musculus [7] = experiment: Toxicity in db/db mouse assessed as effect on water consumption at 0.65 mg/kg, ip administered trice per week for 12 consecutive weeks measured every other day; format: organism-based; conditions: in vivo
Procedure, shortened: (§4)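 Male db/db mice (8 weeks old, specific pathogen-free, normal chow and filtered water ad libitum) were randomized and dosed i.p. three times weekly for 12 consecutive weeks; vehicle was 5% Tween-80 in 0.9% saline. Body weight and food and water consumption were recorded every other day.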

Mus musculus [8] = experiment: Renoprotective activity in db/db mouse assessed as reduction in loss of foot processes at 0.65 mg/kg, ip administered trice per week for 12 consecutive weeks measured at 11 weeks post dose by TEM microscopic analysis; format: functional, organism-based; procedure, shortened: as §3
[9] = target: Kelch-like ECH-associated protein 1 (Homo sapiens) (UniProt Q14145); experiment: Inhibition of Keap1/Nrf2 (unknown origin) interaction transfected in HEK293 cells assessed as increase in cytosolic HO-1 levels after 48 hrs by Western blot analysis; format: cell-based; procedure, shortened: as §1
[10] = Drug metabolism in PBS buffer at 100 uM after 8 hrs by HPLC analysis; format: physicochemical; conditions: read-out: Drug metabolism
Procedure, shortened: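 Substrate incubated in PBS, pH 7.4, at 37 °C for 8 h; conversion measured by HPLC.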

Mus musculus [11] = experiment: Cardioprotective activity in C57BL/6 db/db mouse assessed as reduction in apoptotic cardiomyocyte levels at 1 to 2 mg/kg, ip administered for 12 weeks by TUNNEL assay; format: functional, organism-based
Procedure, shortened: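 db/db mice, 8 weeks old, with C57BL/6 controls; ip vehicle or drug for 12 weeks, n = 6 per group. Heart sections (5 μm) from paraformaldehyde-fixed, paraffin-embedded tissue analysed by TUNEL; percentage of apoptotic cardiomyocytes from three sections per mouse; mean ± SD from two separate experiments.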

[12] = Drug level in Sprague-Dawley rat liver at 30 mg/kg, ip measured at 90 mins by LC-MS/MS analysis; format: ADME, organism-based; conditions: read-out: Drug uptake
Procedure, shortened: (§5)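 Rats given a single ip injection, 20 mg/kg (0.04 mmol) of CDDO-Me or 30 mg/kg (0.04 mmol) of the prodrug; heart, kidney and liver collected over time; parent compound and liberated CDDO-Me measured by LC-MS/MS.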

Kidney = experiment: In vivo drug metabolism in Sprague-Dawley rat assessed as CDDO-Me formation in kidney at 30 mg/kg, ip measured at 10 mins by LC-MS/MS analysis; format: ADME, organism-based; procedure, shortened: as §5
Mus musculus [13] = experiment: Renoprotective activity in db/db mouse assessed as reduction in fused podocytes at 1 to 2 mg/kg, ip administered trice per week for 12 consecutive weeks measured at 11 weeks post dose by TEM microscopic analysis; format: functional, organism-based; procedure, shortened: as §3
Mus musculus [14] = experiment: Antidiabetic nephropathic activity in db/db mouse assessed as reduction in urine albumin to creatinine ratio at 1 to 2 mg/kg, ip administered thrice per week for 12 consecutive weeks measured at 24 hrs post 11 week administration; format: functional, organism-based; procedure, shortened: as §2
Mus musculus [15] = experiment: Anti-diabetic nephropathic activity in db/db mouse assessed as reduction in plasma urea nitrogen levels at 1 to 2 mg/kg, ip administered thrice per week for 12 consecutive weeks measured 11 weeks post dose; format: functional, organism-based; procedure, shortened: as §2
Mus musculus [16] = experiment: Toxicity in db/db mouse assessed as effect on food consumption at 1 to 2 mg/kg, ip administered thrice per week for 12 consecutive weeks measured every other day; format: organism-based; conditions: in vivo; procedure, shortened: as §4
[17] = Drug level in Sprague-Dawley rat heart at 30 mg/kg, ip measured at 90 mins by LC-MS/MS analysis; format: ADME, organism-based; conditions: read-out: Drug uptake; procedure, shortened: as §5
Mus musculus [18] = experiment: Antidiabetic nephropathic activity in db/db mouse assessed as reduction in urinary albumin at 1 to 2 mg/kg, ip administered thrice per week for 12 consecutive weeks measured at 24 hrs post 11 week administration; format: functional, organism-based; procedure, shortened: as §2
Mus musculus [19] = experiment: Renoprotective activity in db/db mouse assessed as reduction in mesangial expansion at 1 to 2 mg/kg, ip administered trice per week for 12 consecutive weeks measured at 11 weeks post dose by TEM microscopic analysis; format: functional, organism-based; procedure, shortened: as §3

Sequence of Kelch-like ECH-associated protein 1 (Homo sapiens) (Q14145 whole entry): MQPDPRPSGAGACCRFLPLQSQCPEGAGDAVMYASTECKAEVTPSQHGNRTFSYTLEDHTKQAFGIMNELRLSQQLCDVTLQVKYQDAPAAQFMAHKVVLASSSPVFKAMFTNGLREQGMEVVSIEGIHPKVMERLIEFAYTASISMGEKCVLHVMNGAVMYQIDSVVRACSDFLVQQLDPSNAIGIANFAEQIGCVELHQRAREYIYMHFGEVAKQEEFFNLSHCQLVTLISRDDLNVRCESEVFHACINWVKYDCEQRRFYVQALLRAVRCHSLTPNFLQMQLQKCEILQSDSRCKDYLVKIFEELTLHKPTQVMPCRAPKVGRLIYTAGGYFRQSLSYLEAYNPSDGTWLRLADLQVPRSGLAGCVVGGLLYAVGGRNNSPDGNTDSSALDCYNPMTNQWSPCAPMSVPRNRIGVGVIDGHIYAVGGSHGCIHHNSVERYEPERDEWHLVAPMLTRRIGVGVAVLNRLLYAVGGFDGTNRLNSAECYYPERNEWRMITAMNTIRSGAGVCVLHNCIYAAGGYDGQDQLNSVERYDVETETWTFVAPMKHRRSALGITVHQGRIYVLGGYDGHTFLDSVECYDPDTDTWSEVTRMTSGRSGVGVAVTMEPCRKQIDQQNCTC

Row | Structure (SMILES) | inhibition [1] | Drug metabolism [2] | Activity (Mus musculus [3]) | Activity (Mus musculus [4]) | inhibition [5] | Drug metabolism [6] | Activity (Mus musculus [7]) | Activity (Mus musculus [8]) | inhibition [9] | degraded at 8 h, 100 µM [10] | Activity (Mus musculus [11]) | concentration at 1.5 h [12] | Drug metabolism (Kidney) | Activity (Mus musculus [13]) | Activity (Mus musculus [14]) | Activity (Mus musculus [15]) | Activity (Mus musculus [16]) | concentration at 1.5 h [17] | Activity (Mus musculus [18]) | Activity (Mus musculus [19])
1 | COC(=O)[C@]12CCC(C)(C)C[C@H]1[C@H]1C(=O)C=C3[C@@]4(C)C=C(C#N)C(=O)C(C)(C)[C@@H]4CC[C@@]3(C)[C@]1(C)CC2 [BARDOXOLONE METHYL] | Active | Metabolite_Detected | Active | Active | Active | Metabolite_Detected | Non-Toxic | Active |  |  |  |  |  |  |  |  |  |  |  | 
2 | COC(=O)[C@@H](N)CCC(=O)Nc1ccc(COC2=C(C#N)[C@H](O)[C@]3(C)C4=CC(=O)[C@@H]5[C@@H]6CC(C)(C)CC[C@]6(C(=O)OC)CC[C@@]5(C)[C@]4(C)CC[C@H]3C2(C)C)cc1 |  |  |  |  |  |  |  |  | Dose-dependent effect | 20% | Active | 6040 ng/g | 0.04 µg/g | Active | Active | Active | Non-Toxic | 1310 ng/g | Active | Active
